The values that follow come from the RNAGym collection of RNA variant scans (doi:10.1126/science.aae0568).

The labels stand for the following.
B1: tRNA (parent)
chain: GUUCCGUUGGCGUAAUGGUAACGCGUCUCCCUCCUAAGGAGAAGACUGCGGGUUCGAGUCCCGUACGGAACG

Fewer inactive variants are shown than the library holds.

In the data set the parent is B1. The data set is described as follows: yeast fitness relative to wild type (ratio to wild type); higher = fitter; tRNA-Arg(CCU), competitive growth, 37 C, YPD. Put shortly: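 Amplicons of the tRNA-Arg(CCU) gene were sequenced, 100-nucleotide paired-end, from the start population and from each end population of a pooled yeast competition. The competition, in six parallel replicates, lasted 24 hours in YPD at 37°C. Fitness relative to wild type was calculated from changes in genotype frequencies. Genotypes had to have ≥ 100 starting reads, and estimates < 0.5 were set to 0.5.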
Take C5U G23A A69U: the yeast fitness was not above 0.5.

Take G6A C11U A21C U28A C62U: the yeast fitness is not above 0.5.

With C5U G39A U53A, the yeast fitness was not above 0.5.

In the case of G6A A21G C55U C66U, the yeast fitness is not above 0.5.

As to G6A A14U C34A A70G, the yeast fitness was not above 0.5.

On to G6A C30U U35C, for which the yeast fitness is not above 0.5.

Take G6A A69U: the yeast fitness amounted to 0.916.

For the variant C5U U35A G44A, the yeast fitness was 0.558.

For the variant C5U G39C, the yeast fitness is 0.769.

Consider G6A A15C U28A C31G U64A C66U G68C, for which the yeast fitness was not above 0.5.

As to G6A C29U G50C U53C A57U C61G, the yeast fitness is not above 0.5.

C5U U19C A21U A37C C61A A65C: the yeast fitness was not above 0.5.

On to G6A A20C C29A G44C, for which the yeast fitness was not above 0.5.

For the variant G6A C11A A14C U19C U32A A42C U54C C61U G68C, the yeast fitness was not above 0.5.

Consider C5U U7G G9A C31G A36G, for which the yeast fitness was not above 0.5.

Turning to C5U C31A, the yeast fitness is 0.688.

For the variant C5U C31U, the yeast fitness amounted to 1.03.

Take C5U U13C C24G U26C A37G U54G C61G: the yeast fitness is 0.575.

As for C5U G18C A40G A43C U54A, the yeast fitness turned out to be 0.72.

Turning to C5U U26C A40U, the yeast fitness was not above 0.5.

As to G6A A20C A36C U47A G48C U54G A65C, the yeast fitness was not above 0.5.

For G6A C22U U53G, the yeast fitness is 0.653.

Take C5U C27G C33G A42C U64A: the yeast fitness was not above 0.5.

Regarding G6A A20C G39C C60G C61G, the yeast fitness is not above 0.5.

Turning to G6A C46G G51A, the yeast fitness turned out to be 0.637.

As to G6A A45C G58A, the yeast fitness was 0.519.

Regarding C5U U35G A45U A57C, the yeast fitness is not above 0.5.

As for C5U U8C A21G A42U G58A, the yeast fitness is 0.726.

For the variant G6A A15U G18C G23C A43G C60U, the yeast fitness is not above 0.5.

Regarding C5U C27U C34U G44A, the yeast fitness worked out at 0.547.

C5U U13A A15G A20G C22G C46G G51A: the yeast fitness is not above 0.5.

For the variant C5U U13A A43C C46G, the yeast fitness was determined as 0.627.

Regarding G6A A37G C60G A70U, the yeast fitness was not above 0.5.

Turning to G6A C31G A40U, the yeast fitness was found to be 0.688.

As to C5U G6A C66U, the yeast fitness amounted to 0.975.

On to C5U G9C A36G, for which the yeast fitness stood at 0.538.

As for G6A A15C A20U A36U G39A, the yeast fitness is not above 0.5.

For C5U U13A C61U, the yeast fitness was found to be 0.624.

For C5U C29A C62A, the yeast fitness was not above 0.5.

C5U G17A A36U U47A C66U: the yeast fitness turned out to be 0.58.

In the case of C5U G17A A40U A42C C49A G56A, the yeast fitness was not above 0.5.

In the case of C5U G44C G68U, the yeast fitness stood at 0.663.

For C5U U8C A20G C30A C61A, the yeast fitness came to 0.649.

Turning to C5U C27A C61U, the yeast fitness is 0.589.

As to C5U U32A A43G, the yeast fitness was not above 0.5.

G6A A14U C22U A37G: the yeast fitness is not above 0.5.

Consider C5U C33U A45G C61U, for which the yeast fitness is not above 0.5.

As to C5U C33A A36C A37C A43G A70U, the yeast fitness was not above 0.5.

For the variant C5U G18C G52C, the yeast fitness was not above 0.5.

In the case of G6A C29A C55U, the yeast fitness worked out at 0.514.

In the case of C5U G68C A69U, the yeast fitness was not above 0.5.

Turning to G6A C11U A43U C62G C66A A69C, the yeast fitness was not above 0.5.

For C5U U7C C30A A42C, the yeast fitness worked out at 0.583.

As for C5U G18A A42C, the yeast fitness was found to be 0.674.

As to C5U U8C A20G C30A C61A G67U, the yeast fitness is not above 0.5.

Consider G6A A20C A57C, for which the yeast fitness is not above 0.5.

Turning to G6A G9A A36C A37U G51A C62G, the yeast fitness is not above 0.5.

Take G6A C24U C31A A43C G58C U64G: the yeast fitness is not above 0.5.

With C5U C24U A36G, the yeast fitness turned out to be 0.791.

As to G6A C24U, the yeast fitness was 0.733.

As for G6A C30G G67C A69G, the yeast fitness is not above 0.5.

For the variant C5U C30G C61A, the yeast fitness is not above 0.5.

For the variant C5U C31A C34U A43G, the yeast fitness came to 0.77.

Regarding C5U U7C C31A G39A, the yeast fitness is not above 0.5.

C5U U32C G39A C60U C61G: the yeast fitness came to 0.527.

As for C5U G44C A69U, the yeast fitness turned out to be 0.815.

For C5U U7A U35A A36U A45U, the yeast fitness is not above 0.5.

Regarding G6A A36C, the yeast fitness was found to be 0.53.

Take C5U U35C: the yeast fitness was 0.811.

For the variant C5U C55A, the yeast fitness worked out at 0.668.

As for C5U C27U A45U C60G, the yeast fitness was not above 0.5.

For the variant G6A C22G U47A, the yeast fitness is not above 0.5.

On to G6A A21U U26G A70C, for which the yeast fitness came out at 0.569.

Regarding G6A A14G C24A A36G A45U, the yeast fitness was not above 0.5.

On to C5U C29A A37U G38A, for which the yeast fitness is not above 0.5.

On to G6A A15U C22A, for which the yeast fitness was not above 0.5.

Consider C5U G39C C46U C49U G56A G68C, for which the yeast fitness is 0.669.

Regarding G6A C27U A57U, the yeast fitness came out at 0.544.

Turning to G6A C62A A70C, the yeast fitness was determined as 0.636.

With C5U G56C C60A, the yeast fitness was 0.641.

As for C5U U47A G68C, the yeast fitness came to 0.534.

As for G6A A20C C31U C33G, the yeast fitness was not above 0.5.

Regarding C5U U28G C61G, the yeast fitness came out at 0.58.

As for C5U U13G C33A A37C A70G, the yeast fitness is not above 0.5.

As for C5U G25C A36C A40U, the yeast fitness is not above 0.5.

Take C5U C55G C61A: the yeast fitness is not above 0.5.

With C5U G10A U13A A15G G50C A57G, the yeast fitness is not above 0.5.

As to C5U C29A G39C G50A G63A A69C, the yeast fitness is not above 0.5.

On to G6A C24U C31A A43C U53C, for which the yeast fitness was not above 0.5.

For C5U G58C U59C A70G, the yeast fitness is not above 0.5.

As for C5U C24U G52U C55A, the yeast fitness is not above 0.5.

Turning to C5U U8C A20G C30A A57U C61U, the yeast fitness was not above 0.5.

As for G6A C11G C22G C49A G51A, the yeast fitness was not above 0.5.

On to G6A A57U G58A A65U, for which the yeast fitness was not above 0.5.

In the case of G6A C27G A57C C66G, the yeast fitness was not above 0.5.

With C5U G18C C22A G51C, the yeast fitness came out at 0.562.

Take G6A C27A A36G A70U: the yeast fitness was not above 0.5.

On to C5U U8C G41C A69U, for which the yeast fitness was not above 0.5.

As to C5U C30G C55G, the yeast fitness was not above 0.5.

As for C5U U13C U19A A21U C24A U54C U59C A69G, the yeast fitness was 0.524.

C5U C55G C66U A69U: the yeast fitness was not above 0.5.

Take C5U U13C C22G C29A A45U: the yeast fitness was not above 0.5.

For C5U G18A C30A G58A, the yeast fitness is not above 0.5.

As to C5U C34G U64A, the yeast fitness was not above 0.5.

Regarding C5U G23A U54C, the yeast fitness was not above 0.5.

Consider C5U U13C U35G C49U, for which the yeast fitness was 0.608.

Take C5U G6C A21U U35C G39A: the yeast fitness was not above 0.5.

For the variant C5U U13G A42U, the yeast fitness is 0.627.

In the case of C5U G10A A14C, the yeast fitness stood at 0.6.

With G6A C31U A36G, the yeast fitness was not above 0.5.

With G6A C24U C66U, the yeast fitness is 0.647.

As to C5U G12C A42G C55A C62A, the yeast fitness was not above 0.5.

Consider G6A A43G, for which the yeast fitness turned out to be 0.801.

Take C5U U35G U47A G48A: the yeast fitness was not above 0.5.

Take G6A G17C C31A A36U G56A: the yeast fitness was 0.632.

With C5U G56A C61A, the yeast fitness is not above 0.5.

For G6A G17A G38C, the yeast fitness amounted to 0.708.

With G6A A21C U47A G68A, the yeast fitness is not above 0.5.

For the variant G6A C24G C31G C34U, the yeast fitness was not above 0.5.

As to G6A C11G, the yeast fitness stood at 0.738.

G6A A45G G67U: the yeast fitness came to 0.687.

On to G6A C31U C55U, for which the yeast fitness came out at 0.571.

Regarding C5U G9A U54C C61G, the yeast fitness stood at 0.673.

Turning to C5U C33A, the yeast fitness turned out to be 0.737.

C5U C33G: the yeast fitness was found to be 0.777.

As for G6A A36U G41A C60G, the yeast fitness was not above 0.5.

Take G6A A15U A69U A70U: the yeast fitness is not above 0.5.

In the case of G6A G9C C11G G25A C34U G68A, the yeast fitness was not above 0.5.

In the case of C5U U26C A69C, the yeast fitness was 0.655.

For G6A C22G A40C G41C G68C, the yeast fitness is not above 0.5.

Take C5U U32C: the yeast fitness turned out to be 0.892.

C5U C30A U53A C62U: the yeast fitness worked out at 0.659.

As to C5U C34A A57G, the yeast fitness is not above 0.5.

Regarding C5U U7G C24U C34G A37C A42U C66U, the yeast fitness is not above 0.5.

With C5U G17C C24G G38C G51C U59G, the yeast fitness is not above 0.5.

Turning to C5U G18A A37C C61U, the yeast fitness was not above 0.5.

Take G6A A14G C22G U35G A40C A70G: the yeast fitness is not above 0.5.

On to G6A C29G A43U, for which the yeast fitness was not above 0.5.

As to C5U C49G, the yeast fitness was 0.919.

As for G6A G9C G44C C66U, the yeast fitness is not above 0.5.

With C5U C29G, the yeast fitness came to 0.64.

As to G6A A14U, the yeast fitness came out at 0.663.

Consider G6A A14C, for which the yeast fitness was 0.674.

Take C5U G9A A37C C60U G67A: the yeast fitness is not above 0.5.

Consider C5U U7A U35A A36U A45U C60G, for which the yeast fitness is not above 0.5.

Regarding C5U U28A C30G, the yeast fitness was not above 0.5.

Regarding G6A A40U, the yeast fitness was determined as 0.823.

C5U C31G C33U: the yeast fitness turned out to be 0.522.

Regarding C5U U7C A40U U59A A65U G68A, the yeast fitness was 0.649.

In the case of G6A A14G G23A C24G G44A, the yeast fitness is not above 0.5.

Take C5U G23C U32C A42G U54A: the yeast fitness is not above 0.5.

As to G6A C34A A40U U64A, the yeast fitness was not above 0.5.

For the variant G6A A21C U28A C62U, the yeast fitness is not above 0.5.

On to C5U U35A A45C, for which the yeast fitness is 0.602.

C5U U7C C46U: the yeast fitness worked out at 0.728.

With G6A A14G A45G, the yeast fitness turned out to be 0.797.

Take C5U C30G A36U G51A G52A: the yeast fitness stood at 0.524.

Consider G6A A15G C22A, for which the yeast fitness is not above 0.5.

G6A G12C U16C A21U G63C G67A: the yeast fitness is not above 0.5.

C5U U19A A21G A43C G51C: the yeast fitness was not above 0.5.

In the case of G6A G9A C22U C30G, the yeast fitness is not above 0.5.

C5U G17C C24G G38C: the yeast fitness was 0.609.

In the case of C5U U7C U13G A36C C46U, the yeast fitness is 0.757.

With G6A C34U, the yeast fitness turned out to be 0.65.

For the variant G6A A14U A20C U28C C46U G58A, the yeast fitness is not above 0.5.

With G6A C61A C62U A65U A69C, the yeast fitness is not above 0.5.

Regarding C5U G23C U26C U32A A42U A65C, the yeast fitness is not above 0.5.
